Screening data (PubChem)
Diaph inh CS – counter-screen for diaphorase-based assays: diaphorase inhibitors and chemical oxidizers; diaphorase resazurin-to-resorufin fluorescence, NADH, 16 min; bacterial (C. kluyveri) enzyme, not human; inhibition, % at 20 µM; 190,000 compounds, 0.69% hits; AID 1217;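 active means primary screen inhibition at 20 µM above a set limit, cut at about 50% in these data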;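 further: plate controls were DMSO with full reaction for no effect and wells lacking NADH for full effect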
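Benchmarks: positive control wells lacking NADH, neutral wells with DMSO only. System: bacterial diaphorase enzyme (C. kluyveri). Input: 0.14 U/mL diaphorase, enzyme working solution. Detection: resorufin fluorescence, excitation 544 nm, emission 590 nm. Times: 16-min room-temperature incubation before reading.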
Diaph act CS – counter-screen for diaphorase-based assays: diaphorase activators and chemical reducers. Diaphorase/resazurin coupled assay, resorufin fluorescence, 16 min; stronger effect = higher value; 1 = vehicle wells, 0 = NADH-free wells. 190,000 compounds, 0.005% hits. activation factor at 20 µM;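 active means diaphorase activity raised at least twofold by the compound at 20 µM; inactive means activation factor below 2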
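System – purified diaphorase enzyme from Clostridium kluyveri · Input – enzyme 0.07 U/mL final · Also added – final NADH 0.114 mM, resazurin 0.1 mM · Measured by – fluorescence of resorufin, 544 nm excitation, 590 nm emission · Timing – 16 min enzyme reaction, ambient temperature · Measure – resorufin increase flagging diaphorase activators or reducers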
Redox H2O2 prof – compounds producing H2O2 with reducing agent – biochemical, NIH compound library profiling, artefact control for MLSCN library redox annotation, primary screen. DTT-dependent redox cycling H2O2, phenol red/HRP absorbance; 100% = 100 µM peroxide control, 0% = buffer. activation, % at 10 µM. AID 878. 200,000 compounds, 0.03% hits;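 active means activation of at least 50% relative to the plate's high and low controls in the primary single-dose screen; inactive means activation below 50%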;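 further: compound incubated with DTT at 0.8 mM final as the reducing agent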
G6PDH counter – inhibits Leuconostoc G6PDH, flagging false hits in G6PDH-based assays | inhibition, % at 5 µM | Purified L. mesenteroides G6PDH, diaphorase/resazurin coupled fluorescence, 45 min | 200,000 compounds, 0.12% hits
L major viab – inhibitors of Leishmania major promastigote growth; Leishmania major promastigotes, resazurin fluorescence viability; inhibition, % at 10 µM; 200,000 compounds, 9% hits; AID 1063;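 further: promastigotes grown with compound for 44 hours at 28 °C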
PfGluPho inh – PfG6PD (Plasmodium falciparum) enzyme inhibition; PfGluPho enzyme, NADPH resazurin-diaphorase fluorescence; inhibition, % at 20 µM; 350,000 compounds, 0.78% hits;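 active means inhibition reaching at least a set limit at 20 µM in the primary screen, cut at about 59% in these data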;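 further: 0% = DMSO wells with substrate and 100% = DMSO wells lacking glucose-6-phosphate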
The depositor's hits bear a star; . = not tested or not shown. Only a selection was taken, and hits are over-represented in it overall. Unless noted, no stated cut-off is given here; in the data, active means inhibition above about 50%; inactive means the rest.

SMILES | Diaph inh CS | Diaph act CS | Redox H2O2 prof | G6PDH counter | L major viab | PfGluPho inh
O=C(CCCSc1nc2ccccc2[nH]1)Nc1nnc(C2CC2)s1 | -0.9 | 1 | 1.2 | 3.8 | -1.3 | 2.8
CCNC(C(=O)c1c[nH]c2c(CC)cccc12)c1ccccc1 (stereo not given) | . | . | . | . | . | 15.2
O=S(=O)(c1ccc(Cl)cc1)c1cnc(-c2cccnc2)nc1-c1ccccc1 | 8.4 | 0.9 | 0.1 | 3.4 | -0.6 | 5.8
COc1ccccc1/C=C/C(=O)NC(=S)Nc1ccc(S(=O)(=O)N(C)c2ccccc2)cc1 | 9.1 | 0.9 | 1.7 | 10.9 | 62.2* | -0.4
Cc1cccc(Nc2ccncc2S(N)(=O)=O)c1 | . | . | . | . | . | -0.4
O=C(NCc1ccccn1)C1C2C=CC(C2)C1C(=O)Nc1ccc(F)cc1 (stereo not given) | 3.0 | 1 | 0.3 | 4.0 | 75.5* | 0.6
CCCn1cc(CN2CCCC(C(=O)c3cccc(OC(C)C)c3)C2)c(C)n1 (stereo not given) | 3.7 | 1 | -0.3 | -1.7 | 73.8* | 4.2
COc1ccc(CCNCC(O)COc2cccc(Br)c2)cc1 (stereo not given) | -5.5 | 1.1 | 0.0 | 0.0 | 51.7* | -4.8
Clc1cc(Br)ccc1OCCCNCc1ccccc1 | 0.9 | 1 | 0.0 | 3.5 | 99.2* | 8.7
CCN1C(=O)/C(=C/c2nc3ccccc3c(=O)n2-c2ccccc2)c2ccccc21 | 47.6 | 0.5 | -1.7 | -42.5 | 70.9* | 4.1
COc1ccccc1N1CCN(C(CNC(=O)c2ccc3c(c2)OCO3)c2cccnc2)CC1 (stereo not given) | 6.0 | 0.9 | -0.2 | -0.2 | 94.4* | -15.2
O=C(COC(=O)c1ccc(-c2ccccc2)cc1)Nc1ccccc1-c1ccccc1 | 5.9 | 0.9 | 0.3 | 6.9 | 3.5 | -2.6
C/C(=N\NC(=O)c1c(Cl)cnn1C)c1ccc(NC(=O)c2ccncc2)cc1 | -7.4 | 1.1 | 0.0 | 0.1 | 12.3 | 4.7
CCc1nnc(NC(=O)C(c2ccccc2)c2ccccc2)s1 | . | . | . | . | . | -3.4
CSCCC(NS(=O)(=O)c1ccc2ccccc2c1)C(=O)OCC(=O)c1ccc(C(C)C)cc1 (stereo not given) | 16.0 | 0.8 | -0.5 | -1.4 | 86.6* | 4.8
Fc1ccc2[nH]c3c(N4CCc5ccccc5C4)ncnc3c2c1 | . | . | . | . | . | 7.6
Cc1ccc(C(=O)CSc2nc3ccccc3c(=O)[nH]2)cc1 | 21.0 | 0.8 | 0.0 | 1.1 | 43.6 | -11.3
CCOC(=O)c1ccc(NS(=O)(=O)c2c(C)nc3sccn3c2=O)cc1 | . | . | . | . | . | 9.1
O=C1c2cccc3c([N+](=O)[O-])ccc(c23)C(=O)N1c1nccs1 | 26.9 | 0.7 | -0.5 | 9.0 | 64.2* | 60.0*
C=CCOc1ccc(CNn2nnnc2N)cc1 | 8.6 | 0.9 | 1.2 | 0.4 | -0.1 | -8.3
CCOC(=O)c1cnc(-n2nc(C)cc2C)nc1NNc1nc(-c2ccccc2)cc(-c2ccccc2)n1 | -6.1 | 1.1 | 0.8 | 0.1 | 99.9* | -12.4
Cn1c(=O)c2c(SCc3ccccn3)nc(CC(C)(C)C)nc2n(C)c1=O | 10.1 | 0.9 | -0.8 | -11.9 | 24.8 | -9.9
COc1ccc(C2C3=C(CCCC3=O)Nc3nc(C(F)(F)F)nn32)cc1OC (stereo not given) | 2.2 | 1 | -2.3 | 8.8 | -7.3 | 4.7
Cc1ccc(Oc2cc(NC(=O)CCCn3nc([N+](=O)[O-])cc3C)cc([N+](=O)[O-])c2)cc1 | 23.1 | 0.8 | 0.0 | 3.2 | 94.6* | 8.9
O=C(N1CCCCCC1)n1c(Cc2ccccc2)nc2ccccc21 | 7.1 | 0.9 | 2.1 | 0.6 | 63.2* | -8.2
SMILES | Diaph inh CS | Diaph act CS | Redox H2O2 prof | G6PDH counter | L major viab | PfGluPho inh
COc1ccc(N(CC(=O)Nc2cc(OC)ccc2OC)S(=O)(=O)c2c(C)nn(C)c2C)cc1 | 42.5 | 0.6 | 0.1 | 3.4 | 100.0* | 2.3
Cn1c(CCNS(=O)(=O)c2ccccc2)nnc1SCc1cccnc1 | . | . | . | . | . | 4.2
COc1cc(C2c3c([nH]c(=O)[nH]c3=O)Nc3ccc4ccccc4c32)ccc1O (stereo not given) | 15.8 | 0.8 | -0.4 | -2.5 | 4.5 | -7.8
Cc1ccc(-n2ncc3c2CCCC3NC(=O)CCCN2CCCCC2=O)cc1C (stereo not given) | . | . | . | . | . | 2.8
Cc1ccc(N2C(=O)c3ccccc3C2C(=O)c2ccc(C)c(C)c2O)cc1 (stereo not given) | . | . | . | . | . | 26.7
Cc1ccc(S(=O)(=O)N2CCOCC2)cc1NC(=O)CSc1nccn1C | 10.6 | 0.9 | 0.5 | -9.1 | -2.8 | -19.6
O=C(CN1C(=O)NC2(CCc3ccccc32)C1=O)c1c[nH]c2ccccc12 (stereo not given) | . | . | . | . | . | 4.8
COc1ccc(Cl)cc1N1C(=O)CC(Sc2ccccc2N)C1=O (stereo not given) | . | . | . | . | . | 12.0
CCOC(=O)c1c(NC(=O)CN2C(=O)NC(C)(c3ccc(Cl)cc3)C2=O)sc(C(=O)NC)c1C (stereo not given) | 16.1 | 0.8 | -0.1 | 3.6 | -9.4 | -7.1
CC(Oc1ccc(NC(=O)c2ccco2)cc1)C(=O)N1c2ccccc2CC1C (stereo not given) | 9.0 | 0.9 | 2.9 | 3.7 | 57.5* | 8.9
CC1CC(C)CN(C(=O)c2ccc3c(c2NCCO)C(=O)c2ccccc2C3=O)C1 (stereo not given) | 35.7 | 0.6 | 0.1 | 7.6 | 99.3* | 5.9
O=C(CCc1ccccc1)Nc1ccc(S(=O)(=O)Nc2nccs2)cc1 | . | . | . | . | . | -21.1
O=C(CSc1nc2[nH]ncc2c(=O)n1-c1ccccc1)NCCc1ccccc1 | 13.0 | 0.9 | -0.1 | 11.6 | -2.7 | -1.4
COc1c(Cl)cc(Cl)cc1/C=C/C(=O)c1ccc(NC(=O)c2cccs2)cc1 | 14.4 | 0.9 | 1.1 | -17.6 | 100.4* | 6.4
O=C(c1ccc(=O)[nH]n1)N1CCN(S(=O)(=O)c2cccc(F)c2)CC1 | . | . | . | . | . | -27.6
CCN(CC)CCN1C(=O)C(O)=C(C(=O)c2ccco2)C1c1ccccn1 (stereo not given) | 60.4* | 0.4 | 0.1 | 9.7 | -1.2 | 10.5
CCOC(=O)N1CCC(n2c(SCC(=O)NCCC3=CCCCC3)nc3ccccc3c2=O)CC1 | 6.1 | 0.9 | 1.1 | -0.1 | 70.3* | -4.0
O=C(CSCCO)Nc1cccc([N+](=O)[O-])c1 | 9.9 | 0.9 | -0.1 | 5.7 | 64.8* | -19.4
S=C(NCC1CCCO1)Nc1ccccc1Cl (stereo not given) | 10.1 | 0.9 | . | 2.9 | 64.5* | 3.9
COCC(C)n1c(C)cc(C(=O)COC(=O)C2=NN(c3ccccc3)C(=O)CC2)c1C (stereo not given) | 6.2 | 0.9 | -1.1 | 3.8 | -4.8 | .
CC1CCCN(c2nc3ccccc3nc2C(C#N)C(=O)OC2CCCCC2)C1 (stereo not given) | 7.8 | 0.9 | 1.1 | 6.7 | 60.7* | .
O=C(c1cc(-c2ccccc2)nc2ccccc12)N1CCc2ccccc2C1 | 19.6 | 0.8 | -0.4 | 15.6 | 57.7* | -2.8
CCOC(=O)Cn1c(S(=O)(=O)Cc2cccc(F)c2)nc(-c2ccccc2)c1-c1ccccc1 | 9.6 | 0.9 | -2.4 | -11.2 | 90.4* | 19.7
O=C(CN1CCN(S(=O)(=O)c2ccc3ccccc3c2)CC1)Nc1ccc2c(c1)CCC2 | 12.4 | 0.9 | 1.8 | -3.0 | 89.2* | 10.2
COc1ccc(CCNC(=O)C(C(=O)c2ccccc2)n2cc(Cl)ccc2=O)cc1OC (stereo not given) | 9.3 | 0.9 | 0.5 | -13.0 | 54.8* | -6.3
Cc1cccc(NCCC#N)c1 | 14.1 | 0.9 | -0.4 | 11.7 | -6.0 | -5.2
O=C(Nc1nc(-c2ccccc2)c(-c2ccccc2)s1)c1ccc(S(=O)(=O)N2CCCC2)cc1 | 19.4 | 0.8 | -0.8 | -20.0 | 98.2* | -0.2
O=C(CCCN1C(=O)c2cccc3cccc(c23)C1=O)N1CCN(c2ccc(F)cc2)CC1 | 34.2 | 0.7 | -0.1 | 20.4 | 58.4* | 10.4
